Experimental data pooled from the literature.
Each line is one published result; the experiments were not run side by side.
Ribonuclease H1: Ribonuclease H1 (Homo sapiens, UniProt O60930)
CNR2: Cannabinoid receptor 2 (CNR2, Homo sapiens, UniProt P34972)
F10: Coagulation factor X (F10, Homo sapiens, UniProt P00742)

| SMILES | target | assay | setting | measurement | result |
| --- | --- | --- | --- | --- | --- |
| Cc1ccc(NC(=O)c2c(Nc3ccccc3)[nH]c(=O)n(O)c2=O)cc1 | Ribonuclease H1 | enzyme activity, inhibitor | – | IC50 | > 10000 nM |
| CCCCC/C=C\C/C=C\C/C=C\Cc1ccccc1CCCC(=O)N[C@H](C)CO | CNR2 | cAMP, agonist | – | EC50 | 12.5 nM |
| O=C1c2ccccc2C(c2ccccc2F)C(=O)N1O (centres unmarked) | Ribonuclease H1 | enzyme activity, inhibitor | – | IC50 | 4640 nM |
| CC[C@H](C)[C@@H](C(=O)N1CCC[C@H]1c1nccs1)N(C)C(=O)[C@H](CC(C)C)N(C)C(=O)[C@H](Cc1ccc(OC)cc1)N(C)C(=O)/C=C(\C)OC | CNR2 | ligand displacement, radioligand | – | IC50 | 6100 nM |
| N#CC(C#N)=Cc1ccc([N+](=O)[O-])c(O)c1 | Casein kinase I isoform alpha (CSNK1A1, Homo sapiens, UniProt P48729) | binding, SPR | – | Kd | > 50000 nM |
| N=C(N)NCCC[C@H](NC(=O)[C@H](Cc1ccccc1)NC(=O)[C@H](CCC(N)=O)NC(=O)OCc1ccccc1)C(=O)c1nccs1 | F10 | cell-free assay | – | Ki | 16 nM |
| CC(C)(NC(=O)c1nn(CCCCC#N)c2ccccc12)c1cccc(C(N)=O)c1 | CNR2 | ligand displacement, radioligand | cell membranes | Ki | 780 nM |
| CCCCC/C=C\[C@H](C)/C=C\C/C=C\Cc1ccccc1CCCC(=O)N[C@H](C)CO | CNR2 | β-arrestin recruitment, agonist | – | EC50 | 213 nM |
| CC(C)(NC(=O)c1nn(Cc2ccc(C#N)cc2)c2ccccc12)c1cccc(C(N)=O)c1 | CNR2 | ligand displacement, radioligand | cell membranes | Ki | 290 nM |
| CS(=O)(=O)N[C@@H](CCC(N)=O)C(=O)N[C@@H](Cc1ccccc1)C(=O)N[C@@H](CCCNC(=N)N)C(=O)c1nc2ccccc2s1 | F10 | cell-free assay | – | Ki | 16 nM |
| COc1ccc(-c2cccc(Nc3cc(=O)n(O)c(=O)n3C)c2)cc1 | Ribonuclease H1 | enzyme activity, inhibitor | – | IC50 | > 10000 nM |
| CC(C)(NC(=O)c1nn(CCCCCF)c2ccccc12)c1cccc(C(N)=O)c1 | CNR2 | ligand displacement, radioligand | cell membranes | Ki | 130 nM |
| COc1cc2c(cc1OC)CN(CCc1ccc(NC(=O)c3cccc4c(=O)c5cccc(OC)c5[nH]c34)cc1)CC2 | D(1B) dopamine receptor (DRD5, Homo sapiens, UniProt P21918) | cell-free assay | – | Ki | > 10000 nM |
| CCCCCc1ccccc1C/C=C\C/C=C\C/C=C\CCCC(=O)N[C@H](C)CO | CNR2 | cAMP, agonist | – | EC50 | 678 nM |
| CCCC[C@H](NC(C)=O)C(=O)N[C@H]1CC(=O)NCCCC[C@@H](C(=O)N2CCC[C@@H]2C(=O)N[C@@H](C(=O)N2CCC[C@@H]2C(N)=O)C(C)C)NC(=O)[C@H](Cc2c[nH]c3ccccc23)NC(=O)[C@H](CCCNC(=N)N)NC(=O)[C@@H](Cc2ccccc2)NC(=O)[C@@H]2CCCN2C1=O | Melanocortin receptor 5 (MC5R, Homo sapiens, UniProt P33032) | cAMP, agonist | – | EC50 | 0.391 nM |
| CCCCC/C=C\[C@H](C)/C=C\C/C=C\Cc1ccccc1CCCC(=O)OC(CO)CO | CNR2 | cAMP, agonist | – | EC50 | 1130 nM |
| CC(C)(C#N)CCCn1nc(C(=O)NC(C)(C)c2cccc(C(N)=O)c2)c2ccccc21 | CNR2 | ligand displacement, radioligand | cell membranes | Ki | 130 nM |
